Assay type in all cases: functional
One assay relates to Acinetobacter baumannii. Kind of assay: Antibacterial activity against Acinetobacter baumannii ATCC 17978 after 16 to 18 hrs by microbroth dilution method. The procedure, abridged: (§1)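 Broth microdilution in Mueller–Hinton broth following CLSI recommendations. Strains came from ATCC or CCUG collections or the authors' clinical isolates. Compounds were dissolved in DMSO as a 100 mg/ml stock and then diluted in culture medium. Inoculum was 5 × 10⁴ CFU/well. MIC was read after 16–18 h incubation at 35–37 °C.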
Background: In broth dilution the organism is exposed to a series of concentrations in liquid medium.

For another assay, the system named is Aeromonas hydrophila. Kind of assay: Antibacterial activity against Aeromonas hydrophila ATCC 7966 after 16 to 18 hrs by microbroth dilution method. The procedure, abridged: as §1
The subject of assay [1] is Elizabethkingia meningoseptica. Description: Antibacterial activity against Elizabethkingia meningoseptica CCUG 4310 after 16 to 18 hrs by microbroth dilution method. The procedure, abridged:
as §1

In another assay the test system is Escherichia coli. Kind of assay: Antibacterial activity against Escherichia coli CCUGT after 16 to 18 hrs by microbroth dilution method. The procedure, abridged:
as §1

Another assay deals with Klebsiella pneumoniae. Description: Antibacterial activity against Klebsiella pneumoniae ATCC 13833 after 16 to 18 hrs by microbroth dilution method. The procedure, abridged:
as §1

The next assay deals with Pseudomonas aeruginosa. Description: Antibacterial activity against Pseudomonas aeruginosa ATCC 27853 after 16 to 18 hrs by microbroth dilution method. The procedure, abridged: as §1
Another assay concerns Bacillus subtilis. Kind of assay: Antibacterial activity against Bacillus subtilis ATCC 6633 after 16 to 18 hrs by microbroth dilution method. The procedure, abridged: as §1
The subject of the next assay is Enterococcus faecalis. Kind of assay: Antibacterial activity against Enterococcus faecalis ATCC 19433 after 16 to 18 hrs by microbroth dilution method. The procedure, abridged:
as §1

Assay [2] has as its system Staphylococcus epidermidis. Kind of assay: Antibacterial activity against Staphylococcus epidermidis ATCC 14990 after 16 to 18 hrs by microbroth dilution method. The procedure, abridged:
as §1

For the next assay, the system named is Streptococcus pyogenes. Kind of assay: Antibacterial activity against Streptococcus pyogenes ATCC 12344 after 16 to 18 hrs by microbroth dilution method. The procedure, abridged: as §1

In general, MIC refers to the least concentration at which growth counts as inhibited. Read a low MIC as inhibition by little substance.

Molecules are shown by their SMILES.

Take `C=C(C)CNC(=N)NCCCCCCN1CCCCCCCCNC(=N)NC1=O.O=C(O)C(F)(F)F.O=C(O)C(F)(F)F`: the MIC in the assay with Acinetobacter baumannii is 256 mg/L; against Aeromonas hydrophila, over 256 mg/L; in assay [1], over 256 mg/L; against Escherichia coli it was 256 mg/L; against Klebsiella pneumoniae, over 256 mg/L; against Pseudomonas aeruginosa it was over 256 mg/L. Moreover, the MIC turned out to be 16 mg/L in the assay on Bacillus subtilis, 64 mg/L against Enterococcus faecalis, 16 mg/L in [2] and 8 mg/L with Streptococcus pyogenes.
For `CCNC(=N)NCCCCCCN1CCCCCCCCNC(=N)NC1=O.O=C(O)C(F)(F)F.O=C(O)C(F)(F)F`, the MIC (with Acinetobacter baumannii; against Aeromonas hydrophila; in [1]; against Escherichia coli; against Klebsiella pneumoniae; with Pseudomonas aeruginosa) was over 256 mg/L each time. For the same molecule, the MIC against Bacillus subtilis was 64 mg/L; with Enterococcus faecalis it was 128 mg/L; in assay [2] it was 32 mg/L; in the assay on Streptococcus pyogenes, 16 mg/L.
For the molecule `C#CCNC(=N)NCCCCCCCCNCCCCCCCCNC(=N)N.O=C(O)C(F)(F)F.O=C(O)C(F)(F)F.O=C(O)C(F)(F)F`, the MIC against Acinetobacter baumannii is 128 mg/L; against Aeromonas hydrophila, 256 mg/L; in assay [1] it was over 256 mg/L; against Escherichia coli, 16 mg/L; against Klebsiella pneumoniae, 32 mg/L; in the assay with Pseudomonas aeruginosa, 256 mg/L. Besides, the MIC in the assay with Bacillus subtilis is 4 mg/L; in the assay with Enterococcus faecalis it was 16 mg/L; in assay [2], 4 mg/L; with Streptococcus pyogenes, 2 mg/L.
Turning to `N=C(N)NCCCCCCCCNCCCCCCCCNC(=N)NCc1ccccc1.O=C(O)C(F)(F)F.O=C(O)C(F)(F)F.O=C(O)C(F)(F)F`, the MIC is 64 mg/L against Acinetobacter baumannii; 64 mg/L in the assay with Aeromonas hydrophila; 8 mg/L in the assay with Escherichia coli; 16 mg/L with Klebsiella pneumoniae; 64 mg/L in the assay on Pseudomonas aeruginosa; 4 mg/L against Bacillus subtilis. Moreover, the MIC in the assay with Enterococcus faecalis came out at 16 mg/L; in assay [2], 4 mg/L; with Streptococcus pyogenes, 1 mg/L.
Regarding `C=CCNC(=N)NCCCCCCCCN1CCCCCCCCNC(=N)NC1=O.O=C(O)C(F)(F)F.O=C(O)C(F)(F)F`, the MIC is 64 mg/L against Acinetobacter baumannii; 128 mg/L in the assay with Klebsiella pneumoniae; over 256 mg/L against Pseudomonas aeruginosa; 1 mg/L in the assay with Bacillus subtilis; 128 mg/L in the assay with Enterococcus faecalis; 16 mg/L in [2]. This molecule showed an MIC in the assay with Streptococcus pyogenes of 4 mg/L.
For `CN(CCCCCCCCNCCCCCCCCNC(=N)N)C(=N)NCc1ccccc1.O=C(O)C(F)(F)F.O=C(O)C(F)(F)F.O=C(O)C(F)(F)F`, the MIC against Acinetobacter baumannii was 128 mg/L; against Aeromonas hydrophila, 256 mg/L; in [1], 64 mg/L; in the assay with Escherichia coli, over 256 mg/L; in the assay on Klebsiella pneumoniae, 32 mg/L; with Pseudomonas aeruginosa, 32 mg/L. Besides, the MIC was over 256 mg/L against Bacillus subtilis, 16 mg/L against Enterococcus faecalis, 32 mg/L in [2] and 16 mg/L against Streptococcus pyogenes.
As to `C/C=C/CNC(=N)NCCCCCCCCN1CCCCCCCCNC(=N)NC1=O.O=C(O)C(F)(F)F.O=C(O)C(F)(F)F`, the MIC against Acinetobacter baumannii was found to be 32 mg/L; with Aeromonas hydrophila, 64 mg/L; in assay [1] it was 128 mg/L; in the assay on Escherichia coli it was 64 mg/L; against Klebsiella pneumoniae, 32 mg/L; against Pseudomonas aeruginosa, 256 mg/L. The MIC came out at 4 mg/L in the assay with Bacillus subtilis, 8 mg/L against Enterococcus faecalis, 4 mg/L in assay [2] and 2 mg/L in the assay on Streptococcus pyogenes.
For the molecule `N=C(NCCCCCCCCN1CCCCCCCCNC(=N)NC1=O)NCC1CC1.O=C(O)C(F)(F)F.O=C(O)C(F)(F)F`, the MIC is 64 mg/L against Acinetobacter baumannii; 128 mg/L in the assay on Klebsiella pneumoniae; over 256 mg/L against Pseudomonas aeruginosa; 4 mg/L with Bacillus subtilis; 32 mg/L in the assay with Enterococcus faecalis; 8 mg/L in [2]. Further, it took 32 mg/L to inhibit growth in the assay on Streptococcus pyogenes (MIC).
